This is a sample that favours compounds with a hit; in the whole collection about 4.1% have one here.
KCNQ1 pot – potentiators or activators of KCNQ1 channel, primary screen, cell-based, thallium flux, high-throughput | Potassium voltage-gated channel subfamily KQT member 1 (Homo sapiens), P51787 | CHO-K1 KCNQ1, thallium flux FluxOR fluorescence; stronger effect = higher value | B-score at 10 µM | 310,000 tested, 0.35% active | AID 2648, 2010;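 active = fluorescence ratio B-score, a plate-corrected score, at least three library SD, with initial intensity B-score within 5 SD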
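System: Stable KCNQ1 CHO-K1 line | Incubation: 90 min dye loading and 20 min compound exposure, both at room temperature | Measure: Ratio B score | Medium: Assay buffer for compound exposure, DMSO matched across wells | Compound dosing: Single-concentration screen | Probe or stimulus: K+/Tl+ depolarizing stimulus | Measured by: Kinetic FluxOR fluorescence, 10 s baseline plus 110 s post-stimulus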
hERG protect – hERG rescue from dofetilide block, primary screen, cell-based, CHO-hERG, FluxOR thallium flux, dofetilide IC70 | AID 1511, 2009 | 310,000 tested, 0.51% active | Voltage-gated inwardly rectifying potassium channel KCNH2 (Homo sapiens), Q12809 | activation (rescue from dofetilide block), less the hit threshold, % at 10 µM | dofetilide IC70 present;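 active = activation above the mean of controls blocked by dofetilide plus 5 SD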;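 note: thallium influx through hERG after potassium depolarization seen as dye fluorescence rise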
KCNQ1 inh – inhibitors of human KCNQ1 channel, primary screen, cell-based, thallium flux, high-throughput; B-score at 10 µM; 310,000 tested, 1.3% active; CHO-K1 KCNQ1, FluxOR thallium flux fluorescence; stronger effect = higher value;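 active = compounds whose thallium flux B-score, printed positive for inhibition, exceeds three library SD while starting fluorescence stays within three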;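 note: channel opened by potassium depolarization with thallium stimulus after 20 min compound exposure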
Cl transport mod – KCC2 cotransporter modulators, thallium flux, primary screen, cell-based, HEK293 KCC2, FluoZin-2 fluorescence, MLSMR. AID 1456, 2008. Solute carrier family 12 member 5 (Homo sapiens), Q9H2X9. 190,000 tested, 2.2% active. KCC2 cells, thallium flux FluoZin-2 fluorescence. B-score of Tl+ flux slope (higher = more flux/activation; lower = inhibition) at 10 µM;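 active = thallium flux slope and its plate-corrected score both differing from the plate sample mean at a set confidence after two filtering rounds, in either direction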;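 note: slope of fluorescence scaled to starting intensity during 10 to 20 s after thallium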
Target sequence (Q9H2X9 whole entry, looked up): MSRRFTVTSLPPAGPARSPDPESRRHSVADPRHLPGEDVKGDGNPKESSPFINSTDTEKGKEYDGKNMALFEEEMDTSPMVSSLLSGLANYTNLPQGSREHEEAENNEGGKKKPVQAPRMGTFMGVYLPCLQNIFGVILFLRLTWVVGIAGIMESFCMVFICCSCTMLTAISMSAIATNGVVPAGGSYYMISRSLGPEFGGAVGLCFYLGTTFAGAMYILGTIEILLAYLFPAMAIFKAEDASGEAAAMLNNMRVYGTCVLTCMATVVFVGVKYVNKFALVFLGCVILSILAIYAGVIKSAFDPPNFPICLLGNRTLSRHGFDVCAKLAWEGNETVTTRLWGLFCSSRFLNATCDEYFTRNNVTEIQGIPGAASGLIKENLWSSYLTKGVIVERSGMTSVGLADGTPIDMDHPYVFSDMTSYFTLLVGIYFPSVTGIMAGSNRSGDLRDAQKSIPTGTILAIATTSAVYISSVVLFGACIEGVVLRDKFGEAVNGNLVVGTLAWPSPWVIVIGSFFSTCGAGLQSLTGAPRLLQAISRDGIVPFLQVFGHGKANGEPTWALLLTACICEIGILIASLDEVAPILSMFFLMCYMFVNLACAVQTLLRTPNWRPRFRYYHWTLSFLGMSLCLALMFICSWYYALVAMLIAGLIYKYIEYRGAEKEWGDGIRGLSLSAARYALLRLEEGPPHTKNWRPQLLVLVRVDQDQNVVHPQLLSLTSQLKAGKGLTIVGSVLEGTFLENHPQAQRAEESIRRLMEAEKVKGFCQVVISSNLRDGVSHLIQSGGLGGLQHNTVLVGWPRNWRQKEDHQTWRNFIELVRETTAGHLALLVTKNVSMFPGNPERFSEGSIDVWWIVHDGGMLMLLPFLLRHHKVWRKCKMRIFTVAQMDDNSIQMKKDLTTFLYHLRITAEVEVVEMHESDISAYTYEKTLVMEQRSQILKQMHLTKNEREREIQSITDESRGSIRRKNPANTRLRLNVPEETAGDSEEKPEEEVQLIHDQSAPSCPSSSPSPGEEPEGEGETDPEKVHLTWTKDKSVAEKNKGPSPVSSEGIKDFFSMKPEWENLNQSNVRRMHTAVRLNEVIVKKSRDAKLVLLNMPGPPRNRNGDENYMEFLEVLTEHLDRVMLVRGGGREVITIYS
KCNK3 block – human KCNK3 channel inhibitors, primary screen, CHO cells, FluxOR thallium flux, B-score. Potassium channel subfamily K member 3 (Homo sapiens), O14649. FluxOR fluorescence; stronger effect = lower value. B-score at 10 µM. 340,000 tested, 0.84% active;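 active = B-score under library mean minus 4 SD, starting fluorescence ratio at most library mean plus 5 SD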;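 note: more negative B-score means stronger inhibition of thallium flux through KCNK3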
KCNK9 inh – KCNK9 potassium channel inhibitors, primary screen, HEK293 cells, thallium flux; Potassium channel subfamily K member 9 (Homo sapiens), Q9NPC2; FluxOR thallium flux fluorescence; stronger effect = lower value; B-score at 10 µM; 310,000 tested, 1.2% active; AID 488922, 2010;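 active = ratio B-score over 3 SD below the library mean, with starting fluorescence within 5 SD of its mean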;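 note: negative B-score means less thallium flux so channel inhibition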
KCNK9 block conf – KCNK9 potassium channel inhibitors, confirmation, HEK293 cells, thallium flux, duplicate | shares compounds with KCNK9 inh | 4,900 tested, 43% active | FluxOR thallium flux fluorescence | inhibition, % at 10 µM;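 active = thallium signal inhibited by more than 5 SD of the compound-free buffer control wells, on both duplicate plates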;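 note: 0% = assay buffer control wells without compound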
Kir21 sel – mouse Kir2.1 channel inhibition, confirmation, selectivity assay for KCNK9 modulator project, cell-based, HEK293, thallium flux; Kir2.1 cells, FluxOR thallium flux fluorescence; inhibition, % at 10 µM; 4,900 tested, 4% active; AID 492993, 2010; shares compounds with KCNK9 inh;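 active = thallium signal drop more than 5 SD beyond the mean of the no-compound control wells, seen in both duplicate plates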;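 note: signal is fluorescence rise after thallium addition divided by baseline fluorescence; plate controls were assay buffer only for no effect and full block by chlorpromazine control for full effect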
KCNK9 uninduced – thallium flux in non-induced HEK293 cells, confirmation, counter-screen for KCNK9 inhibitor project, cell-based, second counter screen, non-induced KCNK9-HEK293 | shares compounds with KCNK9 inh | FluxOR thallium flux | inhibition, % at 10 µM | 4,900 tested, 40% active;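 active = thallium signal drop beyond 5 SD of the untreated control mean, on both duplicate plates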;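 note: plate controls were buffer only IC0 wells for no effect and SID17386958 at its maximal inhibitory level for full effect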
* hit, by the source's call; i = inactive; · = no result given.

SMILES	KCNQ1 pot	hERG protect	KCNQ1 inh	Cl transport mod	KCNK3 block	KCNK9 inh	KCNK9 block conf	Kir21 sel	KCNK9 uninduced
N#C/C(=C\c1ccc(N2CCOCC2)o1)c1nc2ccccc2[nH]1	·	·	·	i	i	·	·	·	·
Cc1ccc(C)n1-c1nn(S(=O)(=O)c2ccccc2)c2cccc(F)c12	i	-3	i	1.1	i	-15*	58%*	i	42%*
Cc1ccc(S(=O)(=O)N2CCCC2C(=O)Nc2nc3ccccc3s2)cc1 (stereo not drawn)	i	-7	i	-2.9	i	i	·	·	·
O=C(CSc1nc2nn(-c3ccccc3)c(=O)c-2c2n1CCCCC2)Nc1ccc(OC(F)F)cc1	·	·	·	·	i	·	·	·	·
COc1cccc(-c2nn(-c3ccccc3)cc2CN(C)Cc2ccno2)c1	i	-8	i	·	i	i	·	·	·
CC1CCC(C(C)C)C(OC(=O)C[n+]2cc(-c3ccc(Cl)cc3)n3c2CCC3)C1 (stereo not drawn)	i	-22	i	-0.79	i	-13*	48%*	44%*	i
Cc1ccc(CNC(=O)c2cc(Cl)cc(Cl)c2)n1C	i	-11	i	·	i	i	·	·	·
CCOC(=O)[C@@H]1[C@H]2COc3ccccc3[C@H]2N2C(=O)N(c3ccc(Br)cc3)C(=O)[C@]12C	·	·	·	·	i	·	·	·	·
Cc1ccc(C)c(OCC(=O)Nc2cc(NC(=O)COc3cc(C)ccc3C)cc(C(=O)O)c2)c1	i	-2	i	·	i	i	·	·	·
Cc1cccc(OCCn2c(-c3ccco3)nc3ccccc32)c1	i	-18	i	-0.6	i	-10*	30%*	i	34%*
Cc1c(C(=O)Nc2ccc3c(c2)OCO3)oc2ccccc12	i	-12	i	·	i	-15*	62%*	i	33%*
O=[N+]([O-])c1ccc(N/N=C\c2cccn2-c2ccccc2)nc1	i	-12	i	-0.37	-9.8*	-12*	65%*	i	62%*
O=C(O)CN1C(=O)/C(=C\c2cc([N+](=O)[O-])ccc2OCc2ccccc2Cl)SC1=S	i	-5	i	·	i	i	i	i	i
CCCCN(C(=O)C1CC(=O)N(CCc2ccc(OC)c(OC)c2)C1)c1c(N)n(CC(C)C)c(=O)[nH]c1=O (stereo not drawn)	·	·	·	·	i	·	·	·	·
Clc1ccc(C2=NOC(c3nnc(-c4ccccc4)o3)C2)cc1 (stereo not drawn)	i	-5	i	-0.067	i	i	·	·	·
CCn1cc(C2=NC(C(C)C)CO2)c2ccccc21 (stereo not drawn)	i	-14	i	-0.012	i	i	i	i	i
CCC(=O)NC(=S)Nc1ccc(NC(=O)COc2ccc(Cl)c(C)c2)cc1	i	-6	i	0.66	i	i	·	·	·
COc1ccc(C(=O)C2CCCN(C(=O)c3noc4c3CCCC4)C2)cc1F (stereo not drawn)	i	0	i	-0.016	i	i	i	i	i
COc1cc(CN2CCCC(C(=O)c3ccc4c5c(cccc35)CC4)C2)cc(OC)c1O (stereo not drawn)	i	-18	i	0.21	i	i	i	i	i
CC(=NNC(=S)Nc1cccc(C)c1)c1ccccn1	·	·	·	·	i	·	·	·	·
Cc1ccccc1NC(=O)c1sc2nc3c(c(-c4ccco4)c2c1N)CCC3	i	-12	i	-0.4	i	-8.1*	30%*	i	26%*
c1ccc(-c2csc3ncnc(N4CCc5ccccc5C4)c23)cc1	i	-13	i	-0.68	i	-11*	55%*	i	38%*
O=C(NCCCc1ccccc1)c1cc(COc2ccc(F)cc2Cl)on1	i	-8	6*	·	i	i	i	i	i
CCN(CC)c1ccc(-c2nn3c(-c4n[nH]c5c4CCC5)nnc3s2)cc1	i	-12	i	-0.15	-9*	-14*	44%*	i	36%*
CC(=O)c1sc2nc(-c3cccs3)ccc2c1N	i	-15	i	-0.13	i	i	·	·	·
SMILES	KCNQ1 pot	hERG protect	KCNQ1 inh	Cl transport mod	KCNK3 block	KCNK9 inh	KCNK9 block conf	Kir21 sel	KCNK9 uninduced
CCCCCC(=O)O[C@]1(C(C)=O)CC[C@H]2[C@@H]3CCC4=CC(=O)CC[C@]4(C)[C@H]3CC[C@@]21C	i	-5	12*	-1.1	-10*	-13*	66%*	i	45%*
CCCCCCCOC(=O)C[N+](C)(C)CCOC1CC2CCC1(C)C2(C)C (stereo not drawn)	i	-25	13*	1.4	i	-11*	54%*	73%*	22%*
CN(Cc1ccccc1)C(=O)c1ccc(NC(=O)C2=CSCCO2)cc1	i	-8	i	·	i	i	·	·	·
CCc1nc(N)nc(N)c1-c1ccc(N(C)Cc2ccccc2)c([N+](=O)[O-])c1	·	·	·	·	i	·	·	·	·
O=C(CC1Oc2ccccc2NC1=O)NCc1ccccc1 (stereo not drawn)	i	-2	i	·	i	i	·	·	·
Oc1ccc2ccccc2c1/C=N/Nc1ccccc1	i	-5	i	-0.077	i	i	·	·	·
O=C(Nc1cccc(-c2cn3ccsc3n2)c1)c1ccccc1	i	-7	i	·	i	-9.7*	33%*	i	i
COc1ccc(Br)cc1CN(C)CC(=O)Nc1ccccc1Cl	i	-14	i	0.0039	i	-8.7*	34%*	36%*	36%*
COc1ccc(CN(C(=O)c2snc(C(N)=O)c2N)C(CC(C)C)C(=O)NC2CCCCC2)cc1 (stereo not drawn)	i	-12	i	·	i	i	·	·	·
Cc1ccc(C(C)C)c(OCC(=O)Nc2ccc(N3CCOCC3)cc2N2CCOCC2)c1	·	·	·	·	i	·	·	·	·
COc1ccc(CN2C[C@]3(CO)O[C@@H](CO)C[C@@H]3S2(=O)=O)cc1	·	·	·	·	i	·	·	·	·
CC/C(=N/Nc1ccccc1Cl)c1cnnc(-c2ccccc2)n1	i	-17	i	-0.052	i	-13*	i	i	38%*
